Bioassay records deposited in PubChem by Johns Hopkins Ion Channel Center.
KCNQ1 act: human KCNQ1 channel potentiation or activation; 310,000 tested, 0.35% active; P51787; CHO-K1 KCNQ1, thallium flux FluxOR fluorescence; active compounds read high; B-score at 10 µM; AID 2648;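 active = fluorescence ratio B-score, a plate-corrected score, at least three library SD, with initial intensity B-score within 5 SD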
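Assay system: CHO-K1 cells stably expressing KCNQ1. Medium: assay buffer for compound exposure, DMSO matched across wells. Timing: 37 °C overnight plating, 90-min dark dye load, 20-min compound pretreatment. Signal: kinetic FluxOR fluorescence, 10 s baseline plus 110 s post-stimulus.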
KCNQ1 inh: inhibitors of human KCNQ1 potassium channel; P51787; CHO-K1 KCNQ1, FluxOR thallium flux fluorescence; active compounds read high; AID 2642; 310,000 tested, 1.3% active; B-score at 10 µM;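 active = compounds whose thallium flux B-score, printed positive for inhibition, exceeds three library SD while starting fluorescence stays within three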;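 also: channel opened by potassium depolarization with thallium stimulus after 20 min compound exposure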
Kir21 block: inhibitors of mouse Kir2.1 inward-rectifier potassium channel; HEK293-Kir2.1, FluxOR thallium flux fluorescence; active compounds read low; B-score at 10 µM; 310,000 tested, 0.85% active; AID 1672;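 active = fluorescence ratio B-score at or below minus 3 SD of library scores, with starting-brightness B-score within 2 SD, cut at about -4.2 in these data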;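 also: channel flux triggered by added potassium and thallium sulfate stimulus; B-score of peak minus minimum fluorescence over baseline after thallium stimulus; more negative B-score means stronger Kir2.1 block with less thallium influx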
KCNK9 inh-1: human KCNK9 channel inhibition; Q9NPC2; HEK293 KCNK9, FluxOR thallium flux fluorescence; active compounds read low; B-score at 10 µM; 310,000 tested, 1.2% active; AID 488922;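 active = ratio B-score over 3 SD below the library mean, with starting fluorescence within 5 SD of its mean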;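 also: negative B-score means less thallium flux so channel inhibition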
Target sequence (Q9NPC2 whole entry, looked up): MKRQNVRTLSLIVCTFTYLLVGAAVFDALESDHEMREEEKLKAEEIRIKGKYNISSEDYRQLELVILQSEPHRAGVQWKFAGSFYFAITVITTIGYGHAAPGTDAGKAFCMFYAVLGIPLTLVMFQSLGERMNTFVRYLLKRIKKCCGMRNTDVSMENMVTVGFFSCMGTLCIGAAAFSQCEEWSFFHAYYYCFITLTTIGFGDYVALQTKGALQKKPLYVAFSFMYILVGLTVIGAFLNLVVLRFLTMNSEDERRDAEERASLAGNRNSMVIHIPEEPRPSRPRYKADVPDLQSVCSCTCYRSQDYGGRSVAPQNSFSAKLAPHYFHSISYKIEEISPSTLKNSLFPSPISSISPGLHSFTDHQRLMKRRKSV
KCNK3 inh: human KCNK3 channel inhibition, primary screen. O14649. CHO-KCNK3 thallium flux, FluxOR fluorescence; active compounds read low. B-score at 10 µM. 340,000 tested, 0.84% active;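 active = B-score under library mean minus 4 SD, starting fluorescence ratio at most library mean plus 5 SD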;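 also: more negative B-score means stronger inhibition of thallium flux through KCNK3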
hERG rescue: compounds protecting human hERG from proarrhythmic drug block. 310,000 tested, 0.51% active. activation (rescue from dofetilide block), less the hit threshold, % at 10 µM. Q12809. CHO-hERG, FluxOR thallium flux, dofetilide IC70 present;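 active = activation above the mean of controls blocked by dofetilide plus 5 SD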;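 also: thallium influx through hERG after potassium depolarization seen as dye fluorescence rise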
hERG inh: blocks human hERG, in counter-screen for Kir2.1 inhibitors | shares compounds with Kir21 block | hERG-expressing cells, thallium flux | inhibition, % at 10 µM | 320 tested, 20% active | AID 2236;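 also: host cells are CHO cells stably expressing hERG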
KCNK9 inh-2: tests whether Kir2.1 inhibitors also affect human KCNK9 | shares compounds with Kir21 block | KCNK9-expressing cells, ion flux inhibition | inhibition, % at 10 µM | 320 tested, 5% active
Kir2-1 patch inh: blocks mouse Kir2.1 current in automated electrophysiology | inhibition, % at 25 µM | Kir2.1 cells, automated patch-clamp current inhibition | 320 tested, 71% active | shares compounds with Kir21 block
The depositor's hits bear a star; i = inactive; x = no result given. A selection: hits, their analogues and other compounds. The true share with any hit is near 3.8%. Unless noted, no rule for the calls is given here.

SMILES | KCNQ1 act | KCNQ1 inh | Kir21 block | KCNK9 inh-1 | KCNK3 inh | hERG rescue | hERG inh | KCNK9 inh-2 | Kir2-1 patch inh
COc1ccc(Br)cc1S(=O)(=O)N1CC(C)OC(C)C1 (configuration not stated) | i | i | -6.23* | i | i | -9.9 | i | i | 26.5%*
CN(Cc1nc2ccccc2c(=O)[nH]1)Cc1nc2ccsc2c(=O)[nH]1 | i | i | -0.03 | i | i | -11.1 | x | x | x
COc1ccc(N2CCN(C(=O)c3ccccc3F)CC2)c([N+](=O)[O-])c1 | i | i | -1.27 | i | i | -2.3 | x | x | x
COc1ccc(Nc2nc(N3CCCC3)c3ccccc3n2)cc1 | i | i | -11* | i | i | -8.1 | i | i | 45.5%*
O=C(O)CC(=O)Nc1cc(Cl)ccc1O | i | i | 0.37 | i | i | -1.1 | x | x | x
Cc1ccc(C(=O)NNC(=S)NCC2CCCO2)cc1[N+](=O)[O-] (configuration not stated) | i | i | 1.15 | i | i | -11.2 | x | x | x
CCc1ccc(Nc2n[n+](-c3ccccc3)c(/C=C/c3ccccc3)s2)cc1 | i | 12* | -7.65* | i | x | -35.2 | 68.0%* | i | i
COc1ccc(COCC(O)CN2CCN(S(=O)(=O)c3c(F)cccc3F)CC2)cc1OC (configuration not stated) | x | x | x | x | i | x | x | x | x
O=C(COC(=O)CN1C(=O)C2CCCCC2C1=O)Nc1cc(F)ccc1F (configuration not stated) | x | x | x | x | i | x | x | x | x
COc1ccc(CNCc2cccc(Oc3ccccc3)c2)cc1 | i | i | -13.5* | i | i | -12.7 | i | i | 85.1%*
COc1ccc(CN(C)CC(O)COC(c2ccccc2)c2ccccc2)c(OC)c1OC (configuration not stated) | i | i | -5.95* | i | i | -10.3 | 69.0%* | i | i
Cc1ccc(C(CCNC(C)c2cccs2)c2ccco2)cc1 (configuration not stated) | i | i | -8.39* | i | i | -6.6 | 62.0%* | i | i
CCOc1cc(/C=N/O)ccc1OS(=O)(=O)c1ccc(C)cc1 | i | i | -7.52* | i | i | -5.4 | i | i | 6.7%*
CC(C)Oc1ccccc1NC(=O)CSc1nc2ccccc2c(=O)n1C | i | i | -8.86* | i | i | -8.3 | i | i | 9.9%*
CCOC(=O)CSc1c(-c2ccc(Cl)cc2)[nH]c2ccccc12 | i | i | -0.53 | i | i | -6.6 | x | x | x
COc1ccc(F)cc1S(=O)(=O)N1CC(C)CC(C)C1 (configuration not stated) | i | i | -6.23* | i | i | -10.4 | i | i | 36.9%*
CNCc1cc(Br)c(OCC(=O)Nc2ccccc2OC)c(OC)c1 | i | i | 0.03 | i | i | -20.9 | x | x | x
CC(OC(=O)Cc1ccccc1[N+](=O)[O-])C(=O)NC(=O)NC1CCCCC1 (configuration not stated) | i | i | 0.01 | i | i | -7.6 | x | x | x
O=[N+]([O-])c1ccc(Sc2nccn2Cc2ccccc2)c([N+](=O)[O-])c1 | i | i | -7.19* | i | i | -5.8 | i | i | 34.7%*
CN1OC[C@@H]2CN[C@H](c3cccc(-c4ccccc4)c3)C[C@@H]21 | x | x | x | x | i | x | x | x | x
CCCN1CCC(NC23CC4CC(CC(C4)C2)C3)CC1 | i | i | -9.82* | i | x | -6.9 | i | i | 41.1%*
CC(C)CCN(Cc1ccco1)S(=O)(=O)c1csc(C(N)=O)c1 | i | i | -8.19* | i | i | -13.0 | i | i | 21.6%*
COc1ccc(CCN(C)C(=O)C2CCCN(C3CCN(Cc4ccccc4)CC3)C2)cc1OC (configuration not stated) | i | i | 0.05 | i | i | -5.9 | x | x | x
O=S(=O)(NCc1csc(-c2cccs2)n1)c1ccc(Cl)cc1 | i | i | -10.6* | i | i | -12.1 | i | i | 22.3%*
CC(C)C(C(=O)NC1CCCC1)N(CC1CCCO1)C(=O)CNS(=O)(=O)c1ccccc1 (configuration not stated) | i | i | 1.8 | i | i | -5.7 | x | x | x
SMILES | KCNQ1 act | KCNQ1 inh | Kir21 block | KCNK9 inh-1 | KCNK3 inh | hERG rescue | hERG inh | KCNK9 inh-2 | Kir2-1 patch inh
C=CCc1ccccc1OCCNCc1ccccc1 | i | i | -8.86* | i | i | -11.3 | i | i | 75.3%*
C=CCc1cc(Cl)ccc1OCCOCCNC(C)CC (configuration not stated) | i | i | -7.04* | i | i | -13.6 | i | i | 42.2%*
CCCn1ncc(CN2CCCC(C(=O)c3cccc(OC(C)C)c3)C2)c1C (configuration not stated) | i | i | -1.24 | i | i | -8.8 | x | x | x
CCCCN(CCCNC(=O)CN1C(=O)COc2ccc(S(=O)(=O)N3CCC(C)CC3)cc21)Cc1ccccc1 | i | i | -5.72* | i | i | -11.5 | i | i | i
O=C(Cc1ccc(F)cc1)NC1CCS(=O)(=O)C1 (configuration not stated) | i | i | 2.03 | i | i | -9.6 | x | x | x
COc1ccccc1-c1nc(C#N)c(N2CCCCCC2)o1 | i | i | -1.41 | i | i | -11.6 | x | x | x
Cc1ccc(CSc2nnc(CCNC(=O)OC(C)(C)C)o2)cc1 | i | i | -10.9* | i | i | -7.0 | i | i | 59.7%*
CC(=O)N1CC(C)Sc2ccc(S(=O)(=O)NCc3ccccc3Cl)cc21 (configuration not stated) | i | i | -6.08* | i | i | -5.2 | i | i | i
COc1ccc(CN2CCC(C(=O)c3ccc(F)cc3)CC2)cc1 | i | i | -7.96* | i | i | -10.6 | 58.0%* | i | 63.1%*
CC(=O)Oc1ccc(-c2cccc(C(=O)OCC(=O)Nc3ccccc3Oc3ccccc3)c2)cc1 | i | i | 0.15 | i | i | -14.4 | x | x | x
CC(=O)N(CC(C)(C)CC=C(C)C)c1ccccc1 | i | i | -5.86* | i | x | -14.2 | i | i | 9.4%*
CC(OC(=O)c1cccc(-n2cnnn2)c1)C(=O)Nc1cccc(Cl)c1 (configuration not stated) | i | i | 4.44 | i | i | -12.3 | i | i | i
Cc1nc2c(cc1N)nc(C)n2Cc1ccccc1 | i | i | 0.24 | i | i | -3.1 | x | x | x
COc1ccc(CCNC(=O)Cc2cccc(C(F)(F)F)c2)cc1OC | i | i | 0.53 | i | i | -3.9 | x | x | x
C[C@@H]1COC(=O)[C@@H](Cc2ccc(F)cc2)C/C=C\C[C@@H](CC(=O)N[C@H](CO)Cc2ccccc2)C(=O)N1 | x | x | x | x | i | x | x | x | x
Cc1ccc(S(=O)(=O)NOCc2ccccc2)cc1 | x | x | x | x | i | x | x | x | x
